How the values were obtained:
[1] = target: Alkaline phosphatase (Escherichia coli K-12) (UniProt P00634); experiment: Inhibition constant for Escherichia coli alkaline phosphatase at pH 9
How it was run: (§1)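 Competitive inhibition kinetics with p-nitrophenyl phosphate as substrate at 25°C, in 100 mM TRIS, 1 mM ZnCl2, 1 mM MgCl2, pH 9.0. Ki (mM) was derived from the competitive inhibition rate equation.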

Homo sapiens [2] = organism: Homo sapiens; experiment: Inhibition constant for human placental alkaline phosphatase at pH 9; how it was run: as §1
[3] = target: Secreted effector protein (Yersinia pestis) (UniProt O68720); experiment: Inhibition constant for YOP protein tyrosine phosphatase at pH 6.6
How it was run: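 Competitive Ki (mM) measured at 25°C against p-nitrophenyl phosphate substrate, in 100 mM succinate, 150 mM NaCl, pH 6.6.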

[4] = target: T1, Serine/threonine-protein phosphatase (Enterobacteria phage lambda) (UniProt P03772); experiment: Inhibition constant for lambda protein phosphatase in presence of [Mn2+] at 5 mM pH 7.3
T1 sequence (whole entry): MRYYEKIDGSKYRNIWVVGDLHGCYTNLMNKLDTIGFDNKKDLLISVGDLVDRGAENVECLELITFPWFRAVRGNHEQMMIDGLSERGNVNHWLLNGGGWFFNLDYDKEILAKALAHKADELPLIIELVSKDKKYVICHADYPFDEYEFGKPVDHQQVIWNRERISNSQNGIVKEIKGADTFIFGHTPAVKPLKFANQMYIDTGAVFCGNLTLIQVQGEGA

[5] = Inhibition constant protein phosphatase 2C in presence of [Mn2+] at 5 mM pH 7.5
How it was run: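 Competitive inhibition kinetics with p-nitrophenyl phosphate substrate (Km 1.1 mM under these conditions) at 25°C, in 100 mM TRIS, 5 mM MnCl2, 1 mM DTT, pH 7.5. Ki (mM) was derived from the competitive inhibition rate equation.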

[6] = Inhibition constant for protein phosphatase 2C in presence of [Mn2+] at 1 mM pH 7.5
How it was run: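 Kinetics at 25°C with p-nitrophenyl phosphate substrate in 100 mM TRIS, 1 mM MnCl₂, 1 mM DTT, pH 7.5. Mn²⁺ was lowered from 5 mM for compounds precipitating at that level. Substrate Km was 1.1 mM and matched within error at both Mn²⁺ levels. Ki (mM) from a competitive inhibition model.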

Homo sapiens [7] = organism: Homo sapiens; experiment: Inhibition constant for human placental alkaline phosphatase at pH 9; No reduction in rate
[8] = target: Alkaline phosphatase (Escherichia coli K-12) (UniProt P00634); experiment: Inhibition constant for Escherichia coli alkaline phosphatase at pH 9; No reduction in rate

Chain of Alkaline phosphatase (Escherichia coli K-12) (P00634 whole entry): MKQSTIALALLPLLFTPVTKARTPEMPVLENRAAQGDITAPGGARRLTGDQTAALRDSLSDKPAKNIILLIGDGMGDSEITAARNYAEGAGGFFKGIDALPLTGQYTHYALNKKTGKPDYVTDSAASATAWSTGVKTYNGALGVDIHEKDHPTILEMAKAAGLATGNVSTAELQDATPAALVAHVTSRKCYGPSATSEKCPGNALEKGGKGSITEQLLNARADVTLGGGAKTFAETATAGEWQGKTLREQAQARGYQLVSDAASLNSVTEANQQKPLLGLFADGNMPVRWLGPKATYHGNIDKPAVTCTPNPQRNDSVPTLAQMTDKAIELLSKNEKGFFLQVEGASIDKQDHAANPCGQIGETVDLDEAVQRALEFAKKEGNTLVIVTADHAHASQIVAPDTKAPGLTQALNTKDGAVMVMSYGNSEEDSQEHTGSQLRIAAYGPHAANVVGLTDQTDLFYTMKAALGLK

Question: What does the source list for `N[C@@H](Cc1ccc(OCP(=O)(O)O)cc1)C(=O)O`?
Answer: Inhibition [1]: 5 mM; Inhibition (Homo sapiens [2]): 1.7 mM; Inhibition [3]: 21 mM; Inhibition [4]: 0.02 mM; Inhibition [5]: 0.76 mM

Question: Which results are given for `O=C(O)Cc1ccc(OCCP(=O)(O)O)cc1`?
Answer: Inhibition [1]: 0.6 mM; Inhibition (Homo sapiens [2]): 0.14 mM; Inhibition [3]: 19 mM; Inhibition [4]: 0.12 mM; Inhibition [5]: 0.23 mM

Question: For `O=P(O)(O)CCOc1ccccc1`, which Inhibition [1] is on record?
Answer: 0.1 mM

Question: What about the Inhibition (Homo sapiens [2]) of the same compound?
Answer: 0.11 mM

Question: What about the Inhibition [3] of the same compound?
Answer: 2.17 mM

Question: What about the Inhibition [4] of the same compound?
Answer: 0.05 mM

Question: And the Inhibition [6]?
Answer: 0.4 mM

Question: For `O=C(O)c1cccc2cc(OCP(=O)(O)O)ccc12`, which Inhibition [1] is on record?
Answer: 4.2 mM

Question: And the Inhibition (Homo sapiens [2])?
Answer: 3.4 mM

Question: And the Inhibition [3]?
Answer: 2.2 mM

Question: And the Inhibition [4]?
Answer: 0.03 mM

Question: What about the Inhibition [5] of the same compound?
Answer: 0.06 mM

Question: For `N[C@H](Cc1ccc(OCP(=O)(O)O)cc1)C(=O)O`, which Inhibition [1] is on record?
Answer: 4.8 mM

Question: And the Inhibition (Homo sapiens [2])?
Answer: 1.85 mM

Question: What about the Inhibition [3] of the same compound?
Answer: 0.63 mM

Question: And the Inhibition [4]?
Answer: 0.03 mM

Question: And the Inhibition [5]?
Answer: 0.34 mM

Question: Which Inhibition [1] does the source give for `O=C(O)Cc1ccc(OCP(=O)(O)O)cc1` here?
Answer: 5.1 mM

Question: What about the Inhibition [3] of the same compound?
Answer: 12 mM

Question: What about the Inhibition [4] of the same compound?
Answer: 0.19 mM

Question: What about the Inhibition [5] of the same compound?
Answer: 0.13 mM

Question: And the Inhibition (Homo sapiens [7])?
Answer: No inhibition

Question: For `O=P(O)(O)COc1ccccc1`, which Inhibition (Homo sapiens [2]) is on record?
Answer: 0.9 mM

Question: And the Inhibition [3]?
Answer: 5 mM

Question: What about the Inhibition [4] of the same compound?
Answer: 0.27 mM

Question: And the Inhibition [6]?
Answer: 0.32 mM

Question: What about the Inhibition [8] of the same compound?
Answer: No inhibition

Question: Which results are given for `O=P(O)(O)COc1ccc2ccccc2c1`?
Answer: Inhibition [1]: 4 mM; Inhibition (Homo sapiens [2]): 1.1 mM; Inhibition [3]: 6.3 mM; Inhibition [4]: Precipitation; Inhibition [5]: Precipitation

Question: With `O=P(O)(O)CCSc1ccccc1` as the compound, how does the Inhibition [1] read?
Answer: 0.9 mM

Question: What about the Inhibition (Homo sapiens [2]) of the same compound?
Answer: 0.69 mM

Question: What about the Inhibition [3] of the same compound?
Answer: 10 mM

Question: And the Inhibition [4]?
Answer: 0.14 mM

Question: And the Inhibition [6]?
Answer: 0.3 mM

Question: Which Inhibition [1] does the source give for `O=P(O)(O)CSc1ccccc1` here?
Answer: 0.04 mM

Question: And the Inhibition (Homo sapiens [2])?
Answer: 0.13 mM

Question: What about the Inhibition [3] of the same compound?
Answer: 4.6 mM

Question: What about the Inhibition [4] of the same compound?
Answer: 0.33 mM

Question: And the Inhibition [6]?
Answer: 0.17 mM

From ChEMBL document CHEMBL1138710, “A nonhydrolyzable analogue of phosphotyrosine, and related aryloxymethano- and aryloxyethano-phosphonic acids as motifs for inhibition of phosphatases” (Bioorg Med Chem Lett, 2004)
